The nature of assay [1]: inhibitors of TNFa-induced NFkB p65 translocation, primary screen, imaging, HUVEC, MLSMR starter and 10KST1 sets (AID 438;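 active means inhibition above 20% together with a positive visual image hit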;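 further: compound added about 3h40 before a 20 min TNFalpha stimulation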;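 on inhibition: signal is the nuclear over cytoplasmic p65 intensity ratio per well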). Particulars: HUVEC TNFa-induced p65 nuclear translocation; cell count: measured here: nuclei count (cytotoxicity indicator), at 2.08 µM; inhibition: at 2 µM, stronger effect = higher value, 0% TNFa-plus-vehicle, 100% no-TNFa wells.
A short description of assay [2]: reduction of polyQ htt aggregates in cells – imaging, exon1htt(103Q)mCFP cells, high-content imaging, primary screen (AID 483;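 active means visual image review flags a hit and inhibition of aggregation exceeds 20%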;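 further: compound exposure lasted 3 days before fixation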;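 on nuclei count: percent of the per-plate median nuclei count of sample wells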). The conditions noted are these: exon1htt(103Q)mCFP cell line, aggregate imaging, at 2 µM; inhibition of aggregation: stronger effect = higher value; nuclei count: measured here: cell count, toxicity.
Assay [3] can be described thus: endothelial E-selectin expression blockers – imaging, HUVEC, immunofluorescence, MLSMR starter and 10KST1 sets, primary screen (AID 487;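 active means visually confirmed hit in the image check and inhibition above 20%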;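 on inhibition: signal is fraction of cell area covered by stained E-selectin grains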;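 on nuclei count: 100% = median nuclei count of all wells on the same plate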). Particulars: HUVEC TNFalpha-induced E-selectin immunofluorescence imaging, at 2 µM; inhibition: stronger effect = higher value; nuclei count: measured here: cell number, toxicity.
The target in assay [4] is Voltage-gated potassium channel subunit beta-2 (Rattus norvegicus) (UniProt P62483). The assay can be described thus: inhibitors of rat Kvbeta2 reductase activity – biochemical, NADPH fluorescence, primary screen (AID 622;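 active means fluorescence slope higher than the sample average by over 3 SD, cut at about -0.22 in these data, passing the limit was not always enough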;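 further: slope of raw intensity against log time taken from 70 to 1610 s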). The conditions noted are these: recombinant KvBeta, 4-cyanobenzaldehyde reduction, at 10 µM, stronger effect = higher value.
The target is the same in assay [5]. The experiment in a line: enhancers of rat Kvbeta2 NADPH turnover – biochemical, NADPH fluorescence, primary screen (AID 623).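 Further: fluorescence intensity change per second fitted from 20 to 320 s.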 Particulars: Recombinant KvBeta, NADPH fluorescence decrease slope, 10 min; at 10 µM; stronger effect = lower value.
In assay [6] the target is Muscarinic acetylcholine receptor M4 (Homo sapiens) (UniProt P08173). The experiment in a line: M4-linked GIRK flux change, two-sided – cell-based, HEK293 M4/GIRK, thallium flux, BTC-AM, M4 allosteric agonist project, primary screen (AID 625;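 active means fluorescence slope after compound addition differing from the mean of all tested samples at 99.7% confidence, mostly higher but some lower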;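 further: thallium influx through GIRK channels coupled to M4 in HEK293 cells with BTC-AM dye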). Particulars: at 10 µM, actives lie on both sides. Summed up: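 System: HEK293 cells with M4 receptor and GIRK channels | Incubation: Cells overnight at 37 °C, BTC-AM loading 1 h, reads 2 min total | Technique: Kinetic BTC-AM fluorescence sampled at 1 Hz, 10 s pre-addition baseline | Measure: Post-addition slope, 15–24 s, of baseline-normalized fluorescence | Control set: Carbachol positive, DMSO negative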

Assay [7] in a line: blockers of RIG-like receptor reporter activation – cell-based, Sendai virus stimulus, luciferase, 10K MLSCN set, TLR/RLR signaling modifier project, primary screen (AID 602276;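 active means inhibition at or above 50% at 10 µM; inactive means inhibition below 50%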;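 further: firefly luciferase from ISG56 promoter only with Renilla not read in this screen; 0% = Sendai virus plus DMSO and 100% = medium plus DMSO without virus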). Particulars: HEK293 RL24 IRF3 luciferase reporter, at 10 µM, stronger effect = higher value.
The nature of assay [8]: TLR3 IRF3 reporter activation blockers – cell-based, poly I:C stimulus, luciferase, 10K MLSCN set, primary screen (AID 602277;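 active means inhibition of the reporter signal at or above 50%; inactive means inhibition below 50%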). The conditions noted are these: HEK293-TLR3 RL24 IRF3 luciferase reporter, at 10 µM, stronger effect = higher value. For orientation: Reporter assays use an easily measured gene product as a stand-in for the process of interest.

Activity calls are given as the source filed them.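 How the source made its calls, unless noted: active means NADPH fluorescence slope more negative than the mean of all samples by about 3 SD, 99.7% confidence; inactive means the rest.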

In general, inhibition refers to the change of the read-out against control, counted positive when it falls.

Sequence of Voltage-gated potassium channel subunit beta-2 (Rattus norvegicus) (P62483 whole entry, looked up): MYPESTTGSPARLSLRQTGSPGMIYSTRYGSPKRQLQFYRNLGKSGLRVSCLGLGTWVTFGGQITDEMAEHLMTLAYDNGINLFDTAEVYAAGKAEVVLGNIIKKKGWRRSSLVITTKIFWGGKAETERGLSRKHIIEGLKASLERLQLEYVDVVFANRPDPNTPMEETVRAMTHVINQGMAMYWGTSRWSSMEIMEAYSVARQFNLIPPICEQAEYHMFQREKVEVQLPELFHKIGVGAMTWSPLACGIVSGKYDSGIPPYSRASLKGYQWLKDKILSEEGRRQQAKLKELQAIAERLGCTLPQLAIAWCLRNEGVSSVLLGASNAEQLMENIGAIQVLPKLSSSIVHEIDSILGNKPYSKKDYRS
Sequence of Muscarinic acetylcholine receptor M4 (Homo sapiens) (P08173 whole entry, looked up): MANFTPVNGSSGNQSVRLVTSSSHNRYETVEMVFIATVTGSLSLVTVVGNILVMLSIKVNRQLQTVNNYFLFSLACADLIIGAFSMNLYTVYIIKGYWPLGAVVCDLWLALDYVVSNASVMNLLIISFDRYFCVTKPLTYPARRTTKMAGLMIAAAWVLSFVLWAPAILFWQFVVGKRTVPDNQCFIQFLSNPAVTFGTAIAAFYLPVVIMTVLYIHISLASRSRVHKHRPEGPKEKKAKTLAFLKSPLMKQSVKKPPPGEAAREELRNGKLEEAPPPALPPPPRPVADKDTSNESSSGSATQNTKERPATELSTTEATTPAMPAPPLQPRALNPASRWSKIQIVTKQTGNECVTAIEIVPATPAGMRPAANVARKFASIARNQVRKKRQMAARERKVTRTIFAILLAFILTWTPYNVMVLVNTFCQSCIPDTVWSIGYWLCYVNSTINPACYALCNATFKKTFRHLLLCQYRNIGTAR

As to `COc1oc(-c2ccccc2)nc1C(F)(F)F`, in assay [1], the cell count was determined as 353. For the same compound, the inhibition is 4.1% (inactive) in assay [1], -15.8% (inactive) in assay [3], 3.7% (inactive) in assay [7] and 12.2% (inactive) in assay [8]. Further, in assay [2], the inhibition of aggregation is 0.7% (inactive). For the same compound, the nuclei count in assay [2] amounted to 106%; in assay [3] it was 116%. The figures for the fluorescence slope in assay [4] and in assay [6] were -0.473 (inactive) and 0.00537 (inactive), respectively. Also, the NADPH fluorescence slope in assay [5] is -3.2e-05 (inactive).

For `O=C(Nc1cccnc1N1CCOCC1)c1ccco1`, the cell count in assay [1] was 579. Also, the inhibition in assay [1] is -0.3% (inactive); in assay [3] it was -56.6% (inactive); in assay [7], 10.9% (inactive); in assay [8] it was 10.7% (inactive). Moreover, the inhibition of aggregation in assay [2] was 4.6% (inactive). Moreover, the values for the nuclei count in assay [2] and in assay [3] were 104% and 109%, respectively. Further, the fluorescence slope was -0.221 (inactive) in assay [4] and 0.00549 (inactive) in assay [6]. Moreover, the NADPH fluorescence slope in assay [5] was -1.1e-05 (inactive).

In the case of `Cc1ccc(-c2[nH]nc3c2C(c2ccoc2)C(C#N)=C(N)O3)cc1C` (stereo not given), the cell count in assay [1] was found to be 853. The inhibition in assay [1] was 3.6% (inactive); in assay [3] it was -111% (inactive); in assay [7], 23.8% (inactive); in assay [8] it was 16.8% (inactive). In assay [2], the inhibition of aggregation was 7.7% (inactive). The values for the nuclei count in assay [2] and in assay [3] were 92.5% and 126%, respectively. The fluorescence slope in assay [4] is -0.474 (inactive); in assay [6], 0.00509 (inactive). The NADPH fluorescence slope in assay [5] was -5.3e-05 (inactive).

`CCOC(=O)N1CCN(S(=O)(=O)c2cc(C)c(C)cc2C)CC1`: the cell count in assay [1] stood at 373. For the same compound, the inhibition in assay [1] is 2.8% (inactive); in assay [3], -69.5% (inactive); in assay [7], 13.4% (inactive); in assay [8], 20.2% (inactive). Further, the inhibition of aggregation in assay [2] is -7.2% (inactive). In addition, the nuclei count in assay [2] was determined as 99.3%; in assay [3], 137%. Moreover, the fluorescence slope in assay [4] is -0.459 (inactive); in assay [6], 0.00447 (inactive). For the same compound, the NADPH fluorescence slope in assay [5] was -1.8e-05 (inactive).

Turning to `CCn1c(Cc2ccccc2)nnc1SCC(=O)Nc1nc2ccccc2s1`, in assay [1], the cell count turned out to be 741. The inhibition is -0.5% (inactive) in assay [1], -24.9% (inactive) in assay [3], 18.4% (inactive) in assay [7] and 17.4% (inactive) in assay [8]. In assay [2], the inhibition of aggregation is -25.5% (inactive). Also, the nuclei count came out at 115% in assay [2] and 97.6% in assay [3]. The fluorescence slope was -0.469 (inactive) in assay [4] and 0.00499 (inactive) in assay [6]. Further, the NADPH fluorescence slope in assay [5] was -4.8e-05 (inactive).

`CCC(=O)N1CCNC(=O)C1CC(=O)Nc1ccc(C)c(Cl)c1` (stereo not given): in assay [1], the cell count was 258. Also, the inhibition is 3.7% (inactive) in assay [1], -40.7% (inactive) in assay [3], -5.01% (inactive) in assay [7] and -2.47% (inactive) in assay [8]. In assay [2], the inhibition of aggregation was -13.9% (inactive). For the same compound, the results for the nuclei count in assay [2] and in assay [3] were 102% and 88.8%, respectively. For the same compound, the fluorescence slope in assay [4] was -0.56 (inactive); in assay [6] it was 0.00516 (inactive). Besides, the NADPH fluorescence slope in assay [5] was 1.7e-05 (inactive).

Regarding `O=C(Nc1ccc(Cc2ccncc2)cc1)C1CC1`, the cell count in assay [1] came out at 447. Moreover, the inhibition in assay [1] was 2.9% (inactive); in assay [3], -33.5% (inactive); in assay [7] it was 7.94% (inactive); in assay [8], 15.6% (inactive). In addition, the inhibition of aggregation in assay [2] was -6.1% (inactive). In addition, the values for the nuclei count in assay [2] and in assay [3] were 100% and 118%, respectively. For the same compound, the fluorescence slope in assay [4] is -0.605 (inactive); in assay [6], 0.00686 (inactive). In addition, in assay [5], the NADPH fluorescence slope was 2.8e-05 (inactive).

Regarding `c1ccc(-n2nnnc2OCCOc2nnnn2-c2ccccc2)cc1`, the cell count in assay [1] came out at 172. Besides, the inhibition in assay [1] was -10.5% (inactive); in assay [3], -5.3% (inactive); in assay [7], 14.3% (inactive); in assay [8], 23.8% (inactive). Besides, the inhibition of aggregation in assay [2] was 11.5% (inactive). Besides, the nuclei count in assay [2] came to 102%; in assay [3], 83.1%. The fluorescence slope in assay [4] was -0.562 (inactive); in assay [6] it was 0.00376 (inactive). Moreover, the NADPH fluorescence slope in assay [5] is -6.2e-05 (inactive).

On to `CN(C)CCCNC(=O)CCC1CCCCC1`, for which the cell count in assay [1] turned out to be 333. Also, the inhibition is -12.5% (inactive) in assay [1], -132% (inactive) in assay [3], 12% (inactive) in assay [7] and 21.1% (inactive) in assay [8]. Besides, in assay [2], the inhibition of aggregation is -4% (inactive). For the same compound, the figures for the nuclei count in assay [2] and in assay [3] were 103% and 110%, respectively. Also, the fluorescence slope in assay [4] is -0.277 (inactive); in assay [6], 0.00526 (inactive). In assay [5], the NADPH fluorescence slope is -3.7e-05 (inactive).

For the compound `C1=CC2CC1CC2CN1CCN(c2ccccc2)CC1` (stereo not given), in assay [1], the cell count turned out to be 411. The inhibition is 1.5% (inactive) in assay [1], -37.7% (inactive) in assay [3], 2.18% (inactive) in assay [7] and 4.2% (inactive) in assay [8]. In addition, the inhibition of aggregation in assay [2] was -19.6% (inactive). Also, the figures for the nuclei count in assay [2] and in assay [3] were 114% and 100%, respectively. Further, the values for the fluorescence slope in assay [4] and in assay [6] were -0.479 (inactive) and 0.00448 (inactive), respectively. The NADPH fluorescence slope in assay [5] was -2.1e-05 (inactive).

`CCOC(=O)c1ccc(NC(=O)CC2SC(=NC)N(C)C2=O)cc1` (stereo not given): the cell count in assay [1] is 401. For the same compound, the inhibition in assay [1] was 14.6% (inactive); in assay [3] it was -14.5% (inactive); in assay [7], 13.7% (inactive); in assay [8], 17.7% (inactive). For the same compound, the inhibition of aggregation in assay [2] is -8.2% (inactive). Moreover, the values for the nuclei count in assay [2] and in assay [3] were 103% and 110%, respectively. Further, the fluorescence slope in assay [4] was -0.48 (inactive); in assay [6], 0.00547 (inactive). Besides, the NADPH fluorescence slope in assay [5] was -5.8e-05 (inactive).

`Cn1cccc1-c1cc(C(=O)O)[nH]n1`: in assay [1], the cell count was determined as 825. The inhibition in assay [1] is -8.7% (inactive); in assay [3] it was -57.9% (inactive); in assay [7] it was 15.5% (inactive); in assay [8] it was 15.9% (inactive). The inhibition of aggregation in assay [2] is 7.8% (inactive). For the same compound, the nuclei count turned out to be 56.8% in assay [2] and 139% in assay [3]. The fluorescence slope in assay [4] was -0.465 (inactive); in assay [6] it was 0.00382 (inactive). The NADPH fluorescence slope in assay [5] was -0.000188 (inactive).

Take `Cc1nc(CNS(=O)(=O)c2cc(C)c(C)cc2C)cs1`: the cell count in assay [1] turned out to be 331. Further, the inhibition in assay [1] was 6.3% (inactive); in assay [3] it was -13.2% (inactive); in assay [7], 9.82% (inactive); in assay [8], 10.7% (inactive). In assay [2], the inhibition of aggregation was -7.4% (inactive). The nuclei count came to 109% in assay [2] and 107% in assay [3]. For the same compound, the fluorescence slope in assay [4] was -0.329 (inactive); in assay [6], 0.00703 (inactive). Also, the NADPH fluorescence slope in assay [5] was -5.1e-05 (inactive).

For the compound `COc1cccc(OC)c1C(=O)Nc1ccc(CN2CCCCC2)cc1`, in assay [1], the cell count stood at 640. The inhibition in assay [1] was -2.4% (inactive); in assay [3] it was -32.5% (inactive); in assay [7], 13.4% (inactive); in assay [8] it was 23.2% (inactive). The inhibition of aggregation in assay [2] is -16.7% (inactive). In addition, the nuclei count amounted to 71.4% in assay [2] and 98.8% in assay [3]. Further, the fluorescence slope in assay [4] is -0.425 (inactive); in assay [6] it was 0.00659 (inactive). Moreover, the NADPH fluorescence slope in assay [5] is -3.1e-06 (inactive).

`COc1ccccc1NC1=C(C)C(=O)CC1`: the cell count in assay [1] came to 537. For the same compound, the inhibition in assay [1] is 10.5% (inactive); in assay [3] it was -5.6% (inactive); in assay [7], 19.4% (inactive); in assay [8], 34% (inactive). For the same compound, in assay [2], the inhibition of aggregation is 7.8% (inactive). For the same compound, the figures for the nuclei count in assay [2] and in assay [3] were 88.4% and 102%, respectively. Besides, the fluorescence slope in assay [4] is -0.246 (inactive); in assay [6], 0.00566 (inactive). The NADPH fluorescence slope in assay [5] was -3e-05 (inactive).

Values taken from PubChem BioAssay.
